The values below come from ChEMBL document CHEMBL3102749, “Antiprotozoal activity of dicationic 3,5-diphenylisoxazoles, their prodrugs and aza-analogues” (Bioorg Med Chem, 2014).

The source made the active and inactive calls. No cut-off for these calls is given here. Where only a bound is given, the exact number is not on record here.

The test system of data set [1] is Trypanosoma brucei rhodesiense. Description: Trypanocidal activity against bloodstream form of Trypanosoma brucei rhodesiense STIB900 infected in NMRI mouse assessed as mean survival days at 5 mg/kg, ip qd administered for 4 days. The data set is classed as functional. The conditions noted are these: route intraperitoneal. The method in brief: (§1)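 Mice infected with T. b. rhodesiense STIB900 (acute model) dosed once daily for 4 consecutive days, ip (diamidines) or oral (prodrugs). Cure means survival to 60 days post infection without parasitemia relapse. Mean survival days post infection are averaged over all mice, with cured mice counted as >60 days.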

In data set [2] the test system is Trypanosoma brucei rhodesiense. The data set is described as follows: Trypanocidal activity against bloodstream form of Trypanosoma brucei rhodesiense STIB900 infected in NMRI mouse assessed as decrease in parasitemia at 5 mg/kg, ip qd administered for 4 days measured once per week until 60 days by microscopic analysis. The data set is classed as functional, organism-based. Also on record: dose 5 mg/kg. A digest of the protocol: (§2)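 Mice infected with T. b. rhodesiense STIB900 received one dose daily for 4 consecutive days, 4 mice per group. Diamidines were given intraperitoneally and prodrugs orally. The primary endpoint was cures per group: a mouse counted as cured if it survived 60 days post-infection without parasitemia relapse.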

In data set [3] the test system is Trypanosoma brucei rhodesiense. The data set is described as follows: Antitrypanosomal activity against Trypanosoma brucei rhodesiense STIB900 assessed as growth inhibition after 70 hrs by Alamar blue assay. The data set is classed as functional, organism-based. The conditions noted are these: STIB900, 70 h.
Data set [4] in a line: Selectivity index, ratio of IC50 for rat L6 cells to IC50 for chloroquine/pyrimethamine-resistant Plasmodium falciparum K1 infected in human red blood cells. The data set is classed as toxicity, cell-based. Particulars: read-out: Ratio IC50. The method in brief: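 Ratio of IC50 in L6 rat myoblast cytotoxicity assay to IC50 against P. falciparum K1; each IC50 is the mean of two independent assays.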

The test system of data set [5] is Plasmodium falciparum. The data set is described as follows: Antiplasmodial activity against chloroquine/pyrimethamine-resistant Plasmodium falciparum K1 infected in human red blood cells assessed as [3H]-hypoxanthine incorporation incubated for 48 hrs prior to [3H]-hypoxanthine addition measured after 24 hrs by liquid scintillation counting analysis. The data set is classed as functional, organism-based.

Data set [6] relates to L6. Description: Cytotoxicity against rat L6 cells assessed as cell viability after 70 hrs by Alamar blue assay. The conditions noted are these: L6, 70 h. The data set is classed as cell-based. In general terms: Alamar Blue is a resazurin reagent that responds to reducing activity.
Data set [7] is described as follows: Selectivity index, ratio of IC50 for rat L6 cells to IC50 for Trypanosoma brucei rhodesiense STIB900. The data set is classed as toxicity, cell-based. Particulars: read-out: Ratio IC50. The method in brief: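 Ratio of IC50 in L6 rat myoblast cytotoxicity assay to IC50 against T. b. rhodesiense STIB900; each IC50 is the mean of two independent assays.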
The subject of data set [8] is Trypanosoma brucei rhodesiense. Description: Trypanocidal activity against bloodstream form of Trypanosoma brucei rhodesiense STIB900 infected in NMRI mouse assessed as mean survival days at 25 mg/kg, po qd administered for 4 days. The data set is classed as functional. A digest of the protocol: as §1
The subject of data set [9] is Trypanosoma brucei rhodesiense. The data set is described as follows: Trypanocidal activity against bloodstream form of Trypanosoma brucei rhodesiense STIB900 infected in NMRI mouse assessed as decrease in parasitemia at 25 mg/kg, po qd administered for 4 days measured once per week until 60 days by microscopic analysis. The data set is classed as functional, organism-based. Also on record: dose 25 mg/kg. The method in brief:
as §2

As for `Cl.Cl.N=C(N)c1cccc(-c2cc(-c3cncc(C(=N)N)c3)on2)c1`, the MSD in data set [1] is 21.75 days. The result in [2] was inactive. Also, the IC50 was 0.207 µM in [3], 0.0217 µM in [5] and > 180 µM in data set [6]. In addition, the selectivity ratio in [4] is > 9170; in data set [7], > 964.
With `Cl.Cl.N/C(=N\O)c1ccc(-c2cc(-c3cc(/C(N)=N/O)ccc3[N+](=O)[O-])no2)cc1`, the MSD in data set [8] came out at 7.25 days. In addition, the outcome in [9] was inactive.
For the compound `Cl.Cl.Cl.N=C(N)c1ccc(-c2cc(-c3ccc(C(=N)N)cc3Cl)on2)cc1`, the MSD in data set [1] is >31 days. The result in data set [2] was inactive.
Take `Cl.Cl.N=C(N)c1ccc(-c2cc(-c3cncc(C(=N)N)c3)on2)cc1`: the MSD in [1] is >54.5 days. Besides, the 50% inhibitory concentration (IC50) in [3] turned out to be 0.0144 µM; in data set [5] it was 0.0189 µM; in [6] it was 4.37 µM. Also, the results for the selectivity ratio in data set [4] and in data set [7] were 231 and 302, respectively.
Turning to `Cl.Cl.Cl.N/C(=N\O)c1cccc(-c2cc(-c3ccc(/C(N)=N/O)cc3Cl)on2)c1`, the MSD in data set [8] came out at 8.5 days. The outcome in data set [9] was inactive.
In the case of `C[C@@H]1CC[C@H]2[C@@H](C)C(=O)O[C@@H]3O[C@@]4(C)CC[C@@H]1[C@]32OO4` [ARTEMISININ], the figures for the IC50 in data set [5] and in data set [6] were 0.004 µM and > 180 µM, respectively.
For `Cl.Cl.N=C(N)c1ccc(-c2cc(-c3ccc(C(=N)N)cn3)no2)cc1`, the MSD in data set [1] is >52.75 days. Besides, the 50% inhibitory concentration (IC50) came to 0.0505 µM in data set [3], 0.0167 µM in data set [5] and 46.2 µM in data set [6]. In addition, the selectivity ratio in [4] worked out at 2770; in data set [7] it was 915.
Consider `COc1cc(/C(N)=N/O)ccc1-c1cc(-c2cccc(/C(N)=N/O)c2)on1.Cl.Cl`, for which, in data set [8], the MSD turned out to be 17.5 days. Also, the result in [9] was inactive.
As to `Cl.Cl.N=C(N)c1ccc(-c2cc(-c3ccc(C(=N)N)cn3)on2)cc1`, the MSD in data set [1] is >44 days. The results for the half-maximal inhibitory concentration (IC50) in data set [3], in data set [5] and in [6] were 0.0121 µM, 0.0096 µM and 35.9 µM, respectively. Also, the values for the selectivity ratio in [4] and in data set [7] were 3750 and 2970, respectively.
For `COc1c(/C(N)=N/O)cccc1-c1cc(-c2cccc(/C(N)=N/O)c2OC)on1.Cl.Cl`, in [8], the MSD was 6 days. The outcome in data set [9] was inactive.
In the case of `N=C(N)c1cccc(-c2cc(-c3cc(C(=N)N)ccn3)on2)c1`, the IC50 in data set [3] was 0.183 µM; in data set [5], 0.0249 µM; in data set [6], > 180 µM. The selectivity ratio in data set [4] is > 7230; in data set [7], > 986.
Turning to `Cl.Cl.Cl.N=C(N)c1cccc(-c2cc(-c3cc(C(=N)N)ccc3Cl)on2)c1`, the MSD in data set [1] worked out at 25 days. Moreover, the outcome in [2] was inactive.
The matching figures for `COc1cc(C(=N)N)ccc1-c1cc(-c2ccc(C(=N)N)cc2)on1.Cl.Cl`: >60 days and “Active”.
On to `Cl.Cl.N=C(N)c1cccc(-c2cc(-c3ccc(C(=N)N)nc3)no2)c1`, for which, in data set [1], the MSD was >60 days. In addition, in data set [2], the outcome was Active. The IC50 in [3] was determined as 0.0018 µM; in [5], 0.0005 µM; in data set [6], 2.08 µM. Also, the results for the selectivity ratio in data set [4] and in data set [7] were 3800 and 1120, respectively.
For `CO/N=C(\N)c1ccc(-c2cc(-c3ccc(/C(N)=N/OC)cc3)on2)cc1.Cl.Cl`, in data set [8], the MSD was >42.25 days.
Regarding `N=C(N)c1cccc(-c2cc(-c3cc(C(=N)N)ccn3)no2)c1`, the half-maximal inhibitory concentration (IC50) in data set [3] was determined as 0.492 µM; in data set [5], 0.015 µM; in [6], 130 µM. Further, the selectivity ratio came to 8700 in data set [4] and 265 in data set [7].
For `Cl.Cl.N=C(N)c1ccc(-c2cc(-c3ccc(C(=N)N)cc3[N+](=O)[O-])no2)cc1`, in data set [1], the MSD is >51.25 days.
For the compound `Cl.Cl.Cl.N=C(N)c1ccc(-c2cc(-c3ccc(C(=N)N)cc3Cl)no2)cc1`, in data set [1], the MSD came to 28 days. Also, the outcome in data set [2] was inactive.
For the compound `N=C(N)c1ccc(-c2cc(-c3cc(C(=N)N)ccn3)no2)nc1`, the IC50 in [3] was 1.67 µM; in data set [5] it was 0.0074 µM; in data set [6] it was > 180 µM. The results for the selectivity ratio in [4] and in [7] were > 2430 and > 180, respectively.
As to `COc1ccc(C(=N)N)cc1-c1cc(-c2ccc(C(=N)N)cc2[N+](=O)[O-])no1.Cl.Cl`, the MSD in data set [1] is >60 days. For the same compound, the outcome in data set [2] was Active.
Take `N=C(N)c1ccc(-c2cc(-c3ccc(C(=N)N)cn3)on2)nc1`: the concentration for half-maximal inhibition (IC50) in data set [3] was 0.596 µM; in data set [5] it was 0.134 µM; in data set [6], > 180 µM. Further, the selectivity ratio in data set [4] is > 1350; in data set [7], > 302.
The matching figures for `N=C(N)c1cncc(-c2cc(-c3cncc(C(=N)N)c3)on2)c1`: 6.12 µM, 0.144 µM, > 180 µM, > 1250 and > 29.
In the case of `COc1cc(/C(N)=N/O)ccc1-c1cc(-c2ccc(/C(N)=N/O)cc2)on1.Cl.Cl`, the MSD in [8] is >42 days.
Turning to `N=C(N)c1ccnc(-c2cc(-c3cc(C(=N)N)ccn3)on2)c1`, the IC50 in [3] was 5.71 µM; in data set [5] it was 0.327 µM; in data set [6], > 180 µM. The selectivity ratio in data set [4] was > 550; in [7], > 32.
For `N=C(N)c1ccc(-c2cc(-c3cc(C(=N)N)ccn3)on2)nc1`, in that order: 3.38 µM, 0.142 µM, > 180 µM, > 1260 and > 53.
For `COc1cc(C(=N)N)ccc1-c1cc(-c2ccc(C(=N)N)cc2OC)on1.Cl.Cl`, the MSD in data set [1] was >60 days. The outcome in data set [2] was Active.
As for `Cl.Cl.N=C(N)c1ccc(-c2cc(-c3cccc(C(=N)N)c3)no2)nc1`, in data set [1], the MSD is >38.75 days. Also, in data set [2], the outcome was inactive. Further, the IC50 in data set [3] came to 0.0072 µM; in data set [5] it was 0.0041 µM; in data set [6] it was 115 µM. Also, the selectivity ratio in data set [4] came out at 27800; in [7], 15900.
Regarding `Cl.Cl.N=C(N)c1ccc(-c2cc(-c3ccc(C(=N)N)cc3)on2)cc1`, the MSD in [1] was >60 days.
For the compound `Nc1nc(N)nc(Nc2ccc([As]3SCC(CO)S3)cc2)n1` (stereo not given), in [2], the result was Active.
For `Cl.Cl.Cl.N=C(N)c1cccc(-c2cc(-c3cc(C(=N)N)ccc3Cl)no2)c1`, the MSD in data set [1] stood at 22.25 days. Moreover, the result in data set [2] was inactive.
In the case of `Cl.Cl.N=C(N)c1ccc(-c2cc(-c3ccc(C(=N)N)nc3)on2)cc1`, the MSD in data set [1] is >57.25 days. Also, the IC50 in data set [3] worked out at 0.0027 µM; in [5], 0.0017 µM; in data set [6], 1.76 µM. Besides, the selectivity ratio in [4] amounted to 1050; in data set [7], 643.
For `Cl.Cl.N=C(N)c1cccc(-c2cc(-c3ccc(C(=N)N)nc3)on2)c1`, in data set [1], the MSD is >41.75 days. Besides, in [2], the outcome was inactive. Moreover, the IC50 in [3] came out at 0.0037 µM; in [5], 0.0011 µM; in data set [6], 1.4 µM. Also, the results for the selectivity ratio in [4] and in data set [7] were 1290 and 379, respectively.
With `CO/N=C(\N)c1ccc(-c2cc(-c3cc(/C(N)=N/OC)ccc3OC)no2)cc1.Cl.Cl`, in data set [8], the MSD is >37.25 days.
With `Cl.Cl.N=C(N)c1ccc(-c2cc(-c3cc(C(=N)N)ccn3)on2)cc1`, the MSD in [1] worked out at 28.5 days. Further, the result in [2] was inactive. In addition, the IC50 is 0.0643 µM in data set [3], 0.058 µM in data set [5] and 149 µM in [6]. For the same compound, the selectivity ratio was found to be 2570 in data set [4] and 2320 in [7].
Regarding `COc1cc(C(=N)N)ccc1-c1cc(-c2cc(C(=N)N)ccc2OC)on1.Cl.Cl`, the MSD in data set [1] was >60 days. The result in data set [2] was Active.
Take `N=C(N)c1cncc(-c2cc(-c3cccc(C(=N)N)c3)on2)c1`: the IC50 in data set [3] is 0.583 µM; in data set [5] it was 0.018 µM; in data set [6], > 180 µM. In addition, the selectivity ratio in [4] is > 10000; in data set [7] it was > 309.
With `CO/N=C(\N)c1cccc(-c2cc(-c3ccc(/C(N)=N/OC)cc3OC)no2)c1.Cl.Cl`, the MSD in [8] was >50 days.
For the compound `Cl.Cl.N=C(N)c1ccc(-c2cc(-c3ccc(C(=N)N)cc3[N+](=O)[O-])on2)cc1`, in [1], the MSD was >53.75 days.
Take `Cl.Cl.Cl.N=C(N)c1cccc(-c2cc(-c3ccc(C(=N)N)cc3Cl)no2)c1`: the MSD in data set [1] turned out to be 24 days. In data set [2], the outcome was inactive.

One may read the IC50 as the concentration needed to halve the response being measured.
